# PPC-1+TRAIL kill: compounds killing PPC-1 cancer cells with TRAIL present, primary screen, TRAIL potentiator project, ATPLite luminescence, uHTS; PPC-1 cells + TRAIL, ATPLite viability luminescence; 220,000 tested, 0.41% active; AID 1443, 2008; cell killing (% activity), % at 4 µM or 5 µM;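 active means cell killing above 50% in the first pass at 4 µM, then a duplicate retest at 5 µM averaging 50% or more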;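 further: plate controls were cells with TRAIL plus DMSO for no effect and medium-only wells lacking cells for full effect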
# FLuc inhib CS: firefly luciferase enzyme inhibitors, primary screen, artefact control for luciferase-based inhibitor screens, biochemical, luminescence, ATPLite; Luciferin 4-monooxygenase (Photinus pyralis), P08659; 10 min; 200,000 tested, 1.5% active; inhibition, % at 10 µM;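 active means inhibition above about 50% when tested at 10 µM, limit read from the data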
# Target sequence (P08659 whole entry, looked up): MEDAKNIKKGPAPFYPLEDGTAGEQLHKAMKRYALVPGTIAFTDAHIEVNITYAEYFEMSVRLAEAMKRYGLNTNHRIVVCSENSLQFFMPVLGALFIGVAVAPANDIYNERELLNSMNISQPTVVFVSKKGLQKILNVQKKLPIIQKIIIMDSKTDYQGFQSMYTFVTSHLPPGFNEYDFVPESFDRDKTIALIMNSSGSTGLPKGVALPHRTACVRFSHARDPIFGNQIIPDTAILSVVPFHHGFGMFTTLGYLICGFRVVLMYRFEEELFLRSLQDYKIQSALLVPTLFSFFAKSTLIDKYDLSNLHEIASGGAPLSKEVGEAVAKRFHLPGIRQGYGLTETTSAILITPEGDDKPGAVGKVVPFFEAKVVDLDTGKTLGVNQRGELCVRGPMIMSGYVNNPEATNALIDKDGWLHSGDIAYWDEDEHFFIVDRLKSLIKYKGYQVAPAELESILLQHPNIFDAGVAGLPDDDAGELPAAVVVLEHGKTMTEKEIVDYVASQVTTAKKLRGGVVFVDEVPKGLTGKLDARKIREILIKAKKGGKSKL
# FLuc stim CS: FLuc activators, initial screening, artefact control for FLuc-dependent activation tests, biochemical, ATPlite luminescence. ATPlite luciferase biochemical, 10 min; 0 = ATP-free wells, 1 = DMSO control. activation factor at 10 µM. 200,000 tested, under 10 active. Luciferin 4-monooxygenase (Photinus pyralis), P08659;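 active means luciferase activation factor, scaled between plate controls, of at least 2 with compound at 10 µM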
#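 Assay system: Luciferase/luciferin detection reagent, cell-free biochemical luciferase assay / Also added: ATP substrate / Schedule: 10 min at ambient temperature / Measured by: luminescence measurement of luciferase light output / Benchmarks: low control with PBS replacing ATP, high control enzyme plus ATP without compound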
# TRAIL sens C8: viability loss with TRAIL in NB7+C8 cells, primary screen, TRAIL sensitizer project, cell-based, ATPlite luminescence; 360,000 tested, 1% active; inhibition (viability loss, TRAIL sensitization), % at 10 µM; AID 624354, 2012;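 active means compounds causing at least 50% loss of cell viability in the single-dose screen, relative to plate controls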
# PPC1 cytotox: cytotoxicity in PPC-1 cells, confirmation, cytotoxicity control for TRAIL apoptosis potentiator project, cell-based, ATP content luminescence; AID 1447, 2008; PPC-1 viability, ATPlite luminescence, overnight; cytotoxicity, % at 5 µM; shares compounds with PPC-1+TRAIL kill; 1,200 tested, 50% active;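 active means reconfirmed compounds whose average cytotoxicity reaches 50% or more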;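 further: 0% = DMSO-treated cells and 100% = wells holding medium but no cells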
# Starred values were filed as active, the others as inactive; / = no result shown. Hits are enriched below; roughly 1.5% of the tested compounds scored in any of these assays.
SMILES,PPC-1+TRAIL kill,FLuc inhib CS,FLuc stim CS,TRAIL sens C8,PPC1 cytotox
O=C(c1ccc2c(c1)N(Cc1ccc(F)cc1)CCS2)N1CCC2(CC1)OCCO2,/,/,/,16,/
C/C=C(\C)C(=O)OC1C(C)=C2C(C1OC(=O)CCCCC)C(C)(OC(C)=O)CC(OC(=O)CCC)C1(O)C2OC(=O)C1(C)O (configuration not stated),57*,/,/,/,54*
C=CCNC(=S)N1Cc2ccccc2-n2nncc2C1,/,/,/,-2,/
CCOC(=O)[C@]12Cc3cc(OC)c(OC)cc3[C@H]1N(Cc1ccccc1)C(=O)c1ccccc12,/,/,/,2,/
c1ccc(-c2cc(-c3ccccc3)[n+](-c3ccccc3)c(-c3ccccc3)c2)cc1,28,/,/,75*,32
CN(C)c1ccc(-[n+]2c(-c3ccccc3)cc(-c3ccccc3)cc2-c2ccccc2)cc1,44,-6,1.1,42,41
C[C@H]1O[C@@H](O[C@H]2[C@@H](O)C[C@H](O[C@H]3[C@@H](O)C[C@H](O[C@H]4CC[C@@]5(C)[C@H](CC[C@@H]6[C@@H]5CC[C@]5(C)[C@@H](C7=CC(=O)OC7)CC[C@]65O)C4)O[C@@H]3C)O[C@@H]2C)C[C@H](O)[C@@H]1O,74*,-5,1,/,73*
O=c1ccc2c(O)c3ccoc3cc2o1,/,/,/,6,/
O=c1[nH]c(=S)[nH]c(O)c1N=Nc1ccc2c(c1)OCCO2,74*,/,/,56*,73*
CC(=O)O[C@@H]1CC[C@]2(C)C3CC[C@@]4(C)C(C[C@@H](O)[C@@H]4O)C3[C@@H](OC(C)=O)C[C@H]2C1 (some centres not stated),/,/,/,-2,/
CN1CCN(Cc2nc3ccccc3n2C)CC1,-12,-8,1.1,-19,/
C[C@H]1C[C@@H](C)C(=O)[C@@H]([C@H](O)CC2CC(=O)NC(=O)C2)C1,33,-5,1,27,42
CCOC(=O)c1c(C)n(Cc2ccccc2)c2ccc(OCC(O)CN3C(=O)CNC3=O)cc12 (configuration not stated),15,-16,1.2,14,12
O=C(COc1ccc2ccc(=O)oc2c1)N1CCC(C(=O)O)(c2ccccc2)CC1,/,/,/,-1,/
Cn1ncnc2c(=O)n(C)c(=O)nc1-2,89*,-6,1.1,96*,90*
COc1ccc(CN2Cc3cc(-c4cccc(F)c4)ccc3-n3nncc3C2)cc1,/,/,/,-6,/
CN1CCN(C(=O)COc2ccc(-c3nc4ccccc4s3)cc2)CC1,92*,96*,0,92*,91*
COCCN(C(=O)COC(=O)Cc1ccccc1)c1c(N)n(Cc2ccccc2)c(=O)[nH]c1=O,/,/,/,-7,/
NCC(O)c1cc(O)c(O)cc1F (configuration not stated),/,/,/,-21,/
C[C@@H]1O[C@@H](O[C@H]2C[C@@H](O)[C@]3(CO)[C@H]4[C@H](O)C[C@]5(C)[C@@H](C6=CC(=O)OC6)CC[C@]5(O)[C@@H]4CC[C@]3(O)C2)[C@H](O)[C@H](O)[C@H]1O,74*,2,1,44,76*
